The values below come from ChEMBL document CHEMBL1156154, “Heterocyclic fused pyridone carboxylic acid M(1) positive allosteric modulators” (Bioorg Med Chem Lett, 2010).

Series [1] addresses T1, Muscarinic acetylcholine receptor M1 (Homo sapiens) (UniProt P11229).
T1 sequence (whole entry): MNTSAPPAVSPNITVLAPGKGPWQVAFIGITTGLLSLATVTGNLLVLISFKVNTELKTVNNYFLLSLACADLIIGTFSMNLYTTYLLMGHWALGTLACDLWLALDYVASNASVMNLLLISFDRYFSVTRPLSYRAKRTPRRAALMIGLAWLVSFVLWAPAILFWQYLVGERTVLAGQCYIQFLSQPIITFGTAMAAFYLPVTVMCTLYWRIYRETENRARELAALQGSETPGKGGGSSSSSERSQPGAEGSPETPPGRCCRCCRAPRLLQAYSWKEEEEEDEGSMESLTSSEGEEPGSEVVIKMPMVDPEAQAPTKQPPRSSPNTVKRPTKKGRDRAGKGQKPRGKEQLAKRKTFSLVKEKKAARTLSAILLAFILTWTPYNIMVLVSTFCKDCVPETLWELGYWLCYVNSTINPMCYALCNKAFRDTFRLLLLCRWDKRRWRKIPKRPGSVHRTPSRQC
The series can be described thus: Positive allosteric modulator activity at human muscarinic M1 receptor expressed in CHO cells assessed as effect on acetylcholine-induced intracellular calcium mobilization by FLIPR assay. It is filed as functional, cell-based. Summed up: (§1)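 CHO cells expressing human M1 were run with an EC20 concentration of acetylcholine. Calcium mobilization was read on a FLIPR384. Potency is reported as the inflection point. Percent max is the compound plus EC20 ACh response relative to the maximal acetylcholine effect.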
In general terms: A change in cytosolic calcium serves as a functional read-out for many receptors and channels.

The nature of series [2]: Plasma protein binding in human serum by equilibrium dialysis method.
Series [3] has as its target T2, Muscarinic acetylcholine receptor M4 (Homo sapiens) (UniProt P08173).
T2 sequence (whole entry): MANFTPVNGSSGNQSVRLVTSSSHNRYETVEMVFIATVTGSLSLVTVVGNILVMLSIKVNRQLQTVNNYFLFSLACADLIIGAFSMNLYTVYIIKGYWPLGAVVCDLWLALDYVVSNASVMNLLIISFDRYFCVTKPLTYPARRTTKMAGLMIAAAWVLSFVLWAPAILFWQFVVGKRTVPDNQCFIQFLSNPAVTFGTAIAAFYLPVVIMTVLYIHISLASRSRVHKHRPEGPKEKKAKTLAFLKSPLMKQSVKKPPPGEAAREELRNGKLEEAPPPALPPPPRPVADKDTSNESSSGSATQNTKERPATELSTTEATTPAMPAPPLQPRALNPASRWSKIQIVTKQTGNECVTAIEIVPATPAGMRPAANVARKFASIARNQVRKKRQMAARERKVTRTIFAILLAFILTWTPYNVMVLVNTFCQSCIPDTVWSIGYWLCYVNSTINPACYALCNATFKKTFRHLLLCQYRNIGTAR
The series can be described thus: Positive allosteric modulator activity at human muscarinic M4 receptor expressed in CHO cells assessed as effect on acetylcholine-induced intracellular calcium mobilization by FLIPR assay. It counts as functional, cell-based.

Series [4] addresses T1, Muscarinic acetylcholine receptor M1 (Homo sapiens). Description: Positive allosteric modulator activity at human muscarinic M1 receptor expressed in CHO cells assessed as effect on acetylcholine-induced intracellular calcium mobilization by FLIPR assay relative to acetylcholine. It counts as functional, cell-based. Summed up: as §1
Series [5] concerns the target T3, Muscarinic acetylcholine receptor M2 (Homo sapiens) (UniProt P08172).
T3 sequence (whole entry): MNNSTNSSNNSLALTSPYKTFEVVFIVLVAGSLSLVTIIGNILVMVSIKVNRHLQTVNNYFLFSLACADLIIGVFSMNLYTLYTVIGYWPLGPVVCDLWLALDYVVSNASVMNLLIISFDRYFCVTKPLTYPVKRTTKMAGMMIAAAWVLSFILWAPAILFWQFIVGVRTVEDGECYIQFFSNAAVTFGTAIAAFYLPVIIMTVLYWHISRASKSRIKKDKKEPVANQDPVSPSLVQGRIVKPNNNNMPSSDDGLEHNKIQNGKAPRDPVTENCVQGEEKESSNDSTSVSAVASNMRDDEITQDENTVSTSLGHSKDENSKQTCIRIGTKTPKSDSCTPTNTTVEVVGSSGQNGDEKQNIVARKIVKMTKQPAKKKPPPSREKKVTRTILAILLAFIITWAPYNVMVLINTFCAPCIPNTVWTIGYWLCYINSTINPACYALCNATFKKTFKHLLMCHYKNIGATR
The series can be described thus: Positive allosteric modulator activity at human muscarinic acetylcholine M2 receptor expressed in CHO cells assessed as effect on acetylcholine-induced intracellular calcium mobilization by FLIPR assay. It counts as functional, cell-based.

The nature of series [6]: Plasma protein binding in rat serum by equilibrium dialysis method. (In general: In equilibrium dialysis free small molecules cross a membrane that holds back macromolecules.)
For series [7], the target named is Muscarinic acetylcholine receptor M3 (Homo sapiens) (UniProt P20309). Description: Positive allosteric modulator activity at human muscarinic M3 receptor expressed in CHO cells assessed as effect on acetylcholine-induced intracellular calcium mobilization by FLIPR assay. It counts as functional, cell-based.
The nature of series [8]: Clearance in rat at 10 mg/kg, po and 2 mg/kg, iv. The settings on record: in vivo. It is filed as ADME, organism-based. Summed up:
(§2)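 Rat pharmacokinetics, oral dosing at 10 mpk and intravenous dosing at 2 mpk. Bioavailability, half-life and clearance derived from these profiles.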

Series [9] in a line: Ratio of drug level in CSF to fraction unbound in plasma in P-glycoprotein deficient mouse. It is filed as ADME. The settings on record: in vivo. Summed up:
(§3)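 CF-1 wild-type and P-gp knockout mice were dosed, and plasma and CSF were taken 30 min later. The CSF to unbound plasma ratio was then calculated.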

Series [10] is filed under the species Mus musculus. Description: Effect on behavioral activity in mouse contextual fear conditioning model assessed as episodic memory. It counts as functional, organism-based.
In series [11] the test system is Cerebrospinal fluid. The series can be described thus: Drug level in Sprague-Dawley rat CSF at 10 mg/kg, po. It is filed as ADME, organism-based. Set-up: dose 10 mg/kg, route oral. The following applies: in vivo, read-out: Drug uptake.
Series [12] relates to Rattus norvegicus. The series can be described thus: Plasma concentration in Sprague-Dawley rat at 10 mg/kg, po. The following applies: in vivo. Set-up: dose 10 mg/kg, route oral. It counts as ADME, organism-based.
The nature of series [13]: Ratio of drug level in CSF to fraction unbound in plasma in CF-1 mouse. It counts as ADME. The following applies: in vivo. Summed up:
as §3

A short description of series [14]: Half life in rat at 10 mg/kg, po and 2 mg/kg, iv. It is filed as ADME, organism-based. The settings on record: in vivo. The gist of the method:
as §2

Series [15] can be described thus: Bioavailability in rat at 10 mg/kg, po and 2 mg/kg, iv. The following applies: in vivo. It counts as ADME, organism-based. The gist of the method: as §2
The test system of series [16] is Brain. Description: Drug level in Sprague-Dawley rat brain at 10 mg/kg, po. Set-up: dose 10 mg/kg, route oral. The settings on record: in vivo, read-out: Drug uptake. It counts as ADME, organism-based.
Series [17] is described as follows: Ratio of drug level in CSF to fraction unbound in plasma in rat. It is filed as ADME. The following applies: in vivo. Summed up: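 Sprague–Dawley rats dosed orally at 10 mg/kg in 0.5% methocel. CSF level divided by unbound plasma level. Unbound fraction comes from rat plasma protein binding by equilibrium dialysis.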
Series [18] is described as follows: Ratio of drug level in brain to plasma in Sprague-Dawley rat at 10 mg/kg, po. It is filed as ADME, organism-based. Details: dose 10 mg/kg, route oral.

The term fraction unbound denotes free concentration divided by total concentration. A lower fraction unbound goes with extensive binding. The term Emax denotes the greatest response seen or fitted, relative to the assay's reference. In general, half-life refers to the time in which the quantity being followed falls by half. Higher therefore signals slow decline. By bioavailability is commonly meant the share of a dose that reaches the circulation, judged against a reference dose that is usually intravenous. For orientation: Kp means tissue or fluid exposure divided by exposure in the circulation.

Activity calls are given as the source filed them. No cut-off for these calls is given here.

Muscarinic acetylcholine receptor M3 (Homo sapiens), sequence (P20309 whole entry, looked up): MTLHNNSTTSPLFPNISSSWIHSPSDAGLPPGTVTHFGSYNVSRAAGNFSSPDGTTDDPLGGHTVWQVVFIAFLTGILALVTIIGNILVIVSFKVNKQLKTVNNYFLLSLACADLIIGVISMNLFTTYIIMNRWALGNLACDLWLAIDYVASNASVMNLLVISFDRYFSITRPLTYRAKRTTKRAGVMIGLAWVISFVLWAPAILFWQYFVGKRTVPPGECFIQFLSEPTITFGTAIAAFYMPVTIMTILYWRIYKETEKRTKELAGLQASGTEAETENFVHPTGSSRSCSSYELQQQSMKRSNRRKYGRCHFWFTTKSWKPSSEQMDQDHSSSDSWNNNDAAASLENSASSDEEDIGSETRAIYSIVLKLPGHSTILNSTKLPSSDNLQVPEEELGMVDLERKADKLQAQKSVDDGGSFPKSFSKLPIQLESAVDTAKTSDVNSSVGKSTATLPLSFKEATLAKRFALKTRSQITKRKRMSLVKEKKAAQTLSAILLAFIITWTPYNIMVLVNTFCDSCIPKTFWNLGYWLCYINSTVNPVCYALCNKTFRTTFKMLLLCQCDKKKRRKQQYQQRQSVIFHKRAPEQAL

For `O=C(O)c1cn(Cc2ccc(-c3ccccc3)cc2)c2sccc2c1=O`, the IP in series [1] was determined as 0.37 µM. Moreover, the fraction unbound in series [2] was 0.007; in series [6] it was 0.004. Also, the outcome in [3], in series [5] and in [7] was inactive. Moreover, the maximal response (Emax) in [4] worked out at 78%.
In [8], `O=C(O)c1cn(Cc2ccc(-n3cccn3)cc2)c2ccsc2c1=O` gave a clearance of 0.408 L/h/kg. In addition, the Ratio in series [9] is 0.16; in [13], 0.05; in [17], 0.21. Also, the result in series [10], in [3], in [5] and in [7] was inactive. Also, the concentration in [11] is 0.123 µM; in series [12], 4.24 µM; in series [16], 0.316 µM. In series [1], the IP was determined as 0.52 µM. Also, the fraction unbound in [2] was 0.14; in [6], 0.132. This compound also had a half-life in series [14] of 3.7 h. The compound further returned a bioavailability in series [15] of 33%. Besides, in series [18], the Kp worked out at 0.07.
With `O=C(O)c1cn(Cc2ccc(-c3ccccc3)cc2)c2ncccc2c1=O`, the IP in series [1] came out at 0.58 µM. The fraction unbound in series [2] was 0.008; in series [6], 0.003. In addition, the result in [3], in series [5] and in series [7] was inactive. Also, in series [4], the Emax is 56%.
Take `O=C(O)c1cn(Cc2ccc(-c3ccccc3)cc2)c2nccnc2c1=O`: the IP in [1] came to 0.78 µM. The fraction unbound in series [2] and in [6] was 0.023 in each case. In addition, the result in series [3], in [5] and in series [7] was inactive. The Emax in [4] was 96%.
Take `Cn1cc(-c2ccc(Cn3cc(C(=O)O)c(=O)c4sccc43)nc2)cn1`: the values for the concentration in series [11], in series [12] and in [16] were 0.042 µM, 9.42 µM and 0.159 µM, respectively. In series [1], the IP amounted to 0.34 µM. The figures for the fraction unbound in [2] and in series [6] were 0.279 and 0.094, respectively. Besides, the outcome in series [3], in series [5] and in series [7] was inactive. For the same compound, the Ratio in series [17] amounted to 0.05. Further, in [18], the Kp turned out to be 0.02.
Consider `Cc1ccn(-c2ccc(Cn3cc(C(=O)O)c(=O)c4ccncc43)cc2)n1`, for which the concentration stood at 0.024 µM in [11], 78.5 µM in series [12] and 1.2 µM in [16]. Besides, the IP in [1] stood at 0.25 µM. The fraction unbound is 0.125 in series [2] and 0.011 in series [6]. Further, the result in [3], in series [5] and in series [7] was inactive. For the same compound, the Ratio in [17] is listed as 0.03. Further, the Kp in [18] turned out to be 0.15.
For the compound `O=C(O)c1cn(Cc2ccc(-c3ccccc3)cc2)c2ccsc2c1=O`, the IP in series [1] was found to be 0.15 µM. Moreover, the figures for the fraction unbound in [2] and in [6] were 0.013 and 0.008, respectively. Besides, the result in [3], in series [5] and in series [7] was inactive. Also, the Emax in series [4] is 90%.
